Test results as given in ChEMBL document CHEMBL1157774, “Investigations of fungal secondary metabolites with potential anticancer activity” (J Nat Prod, 2010).
Activity calls are given as the source filed them. The calls are words filed in the database; no cut-off is given here.

How the values were obtained:
A549 = assay: Growth inhibition of apoptosis-resistant human A549 cells after 72 hrs by MTT assay; type: functional, cell-based; conditions: A549, 72 h
Outline: (§1)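 Cells seeded at 10 000 to 40 000 cells/mL, depending on line, and plated 24 h before treatment. Cultured 72 h with or without (control) compound. Viable cells measured by MTT reduction to formazan, absorbance at 570 nm (reference 630 nm). IC50 reported as mean ± SEM. Media carried 4 mM glutamine, gentamicin and penicillin-streptomycin. B16F10 grown in RPMI with 10% heat-inactivated FCS.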

[1] = Growth inhibition of apoptosis-resistant human OE21 cells after 72 hrs by MTT assay; type: functional, cell-based; conditions: OE21, 72 h; outline: as §1
SK-MEL-28 = assay: Growth inhibition of apoptosis-resistant human SK-MEL-28 cells after 72 hrs by MTT assay; type: functional, cell-based; conditions: SK-MEL-28, 72 h; outline: as §1
[2] = Growth inhibition of apoptosis-resistant human U373 cells after 72 hrs by MTT assay; type: functional, cell-based, U-373MG ATCC; conditions: U373 MG; outline: as §1
B16-F10 [3] = assay: Growth inhibition of apoptosis-sensitive mouse B16F10 cells after 72 hrs by MTT assay; type: functional, cell-based; conditions: B16-F10, 72 h; outline: as §1
Hs 683 = assay: Growth inhibition of apoptosis-sensitive human Hs 683 cells after 72 hrs by MTT assay; type: functional, cell-based; conditions: Hs 683, 72 h; outline: as §1
B16-F10 [4] = assay: Cytostatic effect against apoptosis-sensitive mouse B16F10 cells assessed as impairment of cell population development at 20 uM by quantitative video microscopy
B16-F10 [5] = assay: Cytostatic effect against apoptosis-sensitive mouse B16F10 cells assessed as impairment of cell population development at 20 uM by quantitative video microscopy; type: functional, cell-based
Outline: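 Computer-assisted phase-contrast microscopy (quantitative videomicroscopy) of B16F10 cells in RPMI with 10% heat-inactivated FCS, monitored 72 h without (control) or with compound. Time-lapse image sequences built into movies. Growth level taken as ratio of cell counts in first versus last frames. Cells counted in 1 mm2 fields at G×20, triplicate conditions, five fields each (15 fields per condition), mean ± SEM.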

C/C=C/C=C/C(=O)[C@@H]1[C@@H]([C@]2(C)OC(=O)C(C)=C2O)C2\C(=C(O)/C=C/C=C/C)C(=O)[C@]1(C)C(=O)[C@@]2(C)O [BISLONGIQUINOLIDE]
IC50 (A549): 11 µM | IC50 [1]: 9 µM | IC50 (SK-MEL-28): 8 µM | IC50 [2]: 4 µM | IC50 (B16-F10 [3]): 3 µM | IC50 (Hs 683): 22 µM

C/C=C/C=C/C(=O)C1=C(O)[C@@]2(C)C3C(C(=O)CC/C=C/C)=C(O)[C@@]4(C)C1[C@]1(C)O[C@@]4(O)[C@@]3(C)O[C@@]12O [DIHYDROTRICHODIMEROL]
IC50 (A549): 33 µM | IC50 [1]: 28 µM | IC50 (SK-MEL-28): 33 µM | inhibition (B16-F10 [4]): Active | IC50 [2]: 25 µM | IC50 (B16-F10 [3]): 3 µM | IC50 (Hs 683): 34 µM

O[C@H]1[C@H]2c3cc4c(cc3CN3CCC(=C[C@@H]1O)[C@H]23)OCO4 [LYCORINE]
IC50 (A549): 2 µM | IC50 [1]: 2 µM | IC50 (SK-MEL-28): 2 µM | IC50 [2]: 2 µM | inhibition (B16-F10 [5]): Active | IC50 (B16-F10 [3]): 2 µM | IC50 (Hs 683): 2 µM

O=C1N[C@@H]2C(=C[C@H](O)[C@@H](O)[C@H]2O)c2cc3c(c(O)c21)OCO3 [NARCICLASINE]
IC50 (A549): 0.05 µM | IC50 [1]: 0.05 µM | IC50 (SK-MEL-28): 0.05 µM | IC50 [2]: 0.05 µM | IC50 (B16-F10 [3]): 0.05 µM | IC50 (Hs 683): 0.05 µM

C[C@@H]1[C@@]2(C)CC[C@@H]3[C@H]2CC[C@@]1(C)O[C@@]3(C)O [SEIRICARDINE B]
IC50 (A549): > 100 µM | IC50 [1]: > 100 µM | IC50 (SK-MEL-28): > 100 µM | IC50 [2]: > 100 µM | IC50 (B16-F10 [3]): > 100 µM | IC50 (Hs 683): > 100 µM

C[C@@H]1[C@@]2(C)CC[C@@H]3[C@H]2CC[C@@]1(C)O[C@]3(C)O [SEIRICARDINE C]
IC50 (A549): > 100 µM | IC50 [1]: > 100 µM | IC50 (SK-MEL-28): > 100 µM | IC50 [2]: > 100 µM | IC50 (B16-F10 [3]): > 100 µM | IC50 (Hs 683): > 100 µM
